{"data": "Measurements of several laboratories", "note": "Compare with care: the assays were run in different laboratories."}
{"SMILES": "COc1ccc(NC(=O)c2c(Nc3ccccc3)sc(C#N)c2NC(=O)CNc2ccccc2Cl)cc1", "target or system": "HCT-116", "assay": "cell growth or viability, SRB", "conditions": "0.1 µM, 48 h", "measurement": "viability", "value": "64.3%"}
{"SMILES": "NC(=O)N1c2ccccc2C=Cc2ccccc21", "assay": "MES seizures", "system": "rat", "conditions": "oral", "measurement": "ED50", "value": "10.9 mg/kg"}
{"SMILES": "O=C(O)CN1C(=O)/C(=C/c2c3ccccc3c(-c3ccc(N(c4ccccc4)c4ccccc4)cc3)c3ccccc23)SC1=S", "target or system": "Streptococcus mutans", "assay": "microbial killing, broth dilution", "system": "ATCC25175", "measurement": "MBC", "value": "> 1000 µg/mL"}
{"SMILES": "Fc1ccc(NCc2c(-c3ccccn3)nc3ccccn23)cc1", "target or system": "Leishmania infantum", "assay": "parasite growth", "conditions": "5 days, intracellular, amastigote", "measurement": "EC50", "value": "12.6 µM"}
{"SMILES": "COc1ccc(NC(=O)c2c(Nc3ccccc3)sc(C#N)c2NC(=O)CNc2ccc(Br)cc2)cc1", "target or system": "HCT-116", "assay": "cell growth or viability, SRB", "conditions": "1 nM, 48 h", "measurement": "viability", "value": "101%"}
{"SMILES": "Cc1c(C)c2c(c(C)c1O)CCC(C)(C(=O)O)O2 (centres unmarked)", "assay": "lipid peroxidation, inhibitor", "measurement": "IC50", "value": "107 µg/mL"}
{"SMILES": "Cc1ccc2nc(-c3ccccc3)c(CNc3ccc(F)cc3)n2c1", "target or system": "Leishmania infantum", "assay": "parasite growth", "conditions": "intracellular, amastigote", "measurement": "IC50", "value": "> 64 µM"}
{"SMILES": "O=C1NC(=S)S/C1=C\\c1ccc(-c2ccc(N(c3ccccc3)c3ccccc3)cc2)cc1", "target or system": "Streptococcus pyogenes", "assay": "microbial killing, broth dilution", "system": "ATCC19615", "measurement": "MBC", "value": "> 1000 µg/mL"}
{"SMILES": "c1ccc(-c2nc3n(c2-c2ccncc2)CCC3)nc1", "target or system": "Leishmania infantum", "assay": "parasite growth", "conditions": "intracellular, amastigote", "measurement": "IC50", "value": "> 64 µM"}
{"SMILES": "COc1ccc(NC(=O)c2c(Nc3ccccc3)sc(C(=O)NN=Cc3ccc(OC)c(O)c3)c2NC(C)=O)cc1", "target or system": "HCT-116", "assay": "cell growth or viability, SRB", "conditions": "10 µM, 48 h", "measurement": "viability", "value": "35.6%"}
{"SMILES": "O=C1NC(=S)S/C1=C\\c1ccc(-c2ccc(N(c3ccccc3)c3ccccc3)cc2)c2ccccc12", "target or system": "Streptococcus pyogenes", "assay": "microbial killing, broth dilution", "system": "ATCC19615", "measurement": "MBC", "value": "> 1000 µg/mL"}
{"SMILES": "COc1ccc(NC(=O)c2c(Nc3ccccc3)sc(C#N)c2NC(=O)CNc2ccc(Cl)cc2)cc1", "target or system": "HCT-116", "assay": "cell growth or viability, SRB", "conditions": "1 µM, 48 h", "measurement": "viability", "value": "60.1%"}
{"SMILES": "O=C(O)CN1C(=O)/C(=C/c2ccc(-c3ccc(N(c4ccccc4)c4ccccc4)cc3)c3ccccc23)SC1=S", "target or system": "Streptococcus mutans", "assay": "microbial growth, broth dilution", "system": "ATCC25175", "measurement": "MIC", "value": "1000 µg/mL"}
{"SMILES": "COc1ccc(/C=C/c2coc3ccc(OC)cc3c2=O)cc1", "target or system": "HSC-2", "assay": "cell growth or viability, MTT", "conditions": "7 h", "measurement": "CC50", "value": "20 µM"}
{"SMILES": "CC(=O)N(c1ccc(F)cc1)c1c(-c2ccccn2)nc2ccccn12", "target or system": "Leishmania infantum", "assay": "parasite growth", "conditions": "intracellular, amastigote", "measurement": "IC50", "value": "> 64 µM"}
{"SMILES": "COc1ccc(NC(=O)c2c(Nc3ccccc3)sc(C(=O)NN=Cc3ccc(Cl)cc3)c2NC(C)=O)cc1", "target or system": "HCT-116", "assay": "cell growth or viability, SRB", "conditions": "100 µM, 48 h", "measurement": "viability", "value": "50.9%"}
{"SMILES": "Fc1ccc(Nc2c(-c3ccc(F)cn3)nc3ccccn23)cc1", "target or system": "Leishmania infantum", "assay": "parasite growth", "conditions": "5 days, intracellular, amastigote", "measurement": "EC50", "value": "12.6 µM"}
{"SMILES": "CNC(=O)c1cc(Oc2ccc(NC(=O)Nc3ccc(Cl)c(C(F)(F)F)c3)cc2)ccn1", "target or system": "HCT-116", "assay": "cell growth or viability, SRB", "conditions": "1 nM, 48 h", "measurement": "viability", "value": "100%"}
{"SMILES": "O=C(O)CN1C(=O)/C(=C/c2ccc(-c3ccc(N(c4ccccc4)c4ccccc4)cc3)cc2)SC1=S", "target or system": "Streptococcus pyogenes", "assay": "microbial growth, broth dilution", "system": "ATCC19615", "measurement": "MIC", "value": "15.6 µg/mL"}
{"SMILES": "COc1ccc(NC(=O)c2c(Nc3ccccc3)sc(C#N)c2NC(=O)CNc2ccc([N+](=O)[O-])cc2)cc1", "target or system": "HCT-116", "assay": "cell growth or viability, SRB", "conditions": "1 nM, 48 h", "measurement": "viability", "value": "103%"}
{"SMILES": "Cc1cccc(-c2c(-c3ccccn3)nc3n2CCC3)c1", "target or system": "Leishmania infantum", "assay": "parasite growth", "conditions": "5 days, intracellular, amastigote", "measurement": "EC50", "value": "0.631 µM"}
{"SMILES": "O=C(O)CN1C(=O)/C(=C/c2c3ccccc3c(-c3ccc(N(c4ccccc4)c4ccccc4)cc3)c3ccccc23)NC1=S", "target or system": "Streptococcus mutans", "assay": "microbial killing, broth dilution", "system": "ATCC25175", "measurement": "MBC", "value": "> 1000 µg/mL"}
{"SMILES": "COc1ccc2occ(/C=C/c3cc(OC)c(OC)c(OC)c3)c(=O)c2c1", "target or system": "HSC-2", "assay": "cell growth or viability, MTT", "conditions": "21 h", "measurement": "CC50", "value": "5.1 µM"}
{"SMILES": "O=C1NC(=S)N/C1=C\\c1ccc(-c2ccc(N(c3ccccc3)c3ccccc3)cc2)cc1", "target or system": "Streptococcus mutans", "assay": "microbial killing, broth dilution", "system": "ATCC25175", "measurement": "MBC", "value": "> 1000 µg/mL"}
{"SMILES": "O=C1O[C@H]([C@@H](O)CO)C(O)=C1O", "assay": "DPPH scavenging, absorbance", "conditions": "15 min", "measurement": "EC50", "value": "34 µM"}
{"SMILES": "COc1cccc(-c2nc3ccccn3c2Nc2ccc(F)cc2)n1", "target or system": "Leishmania infantum", "assay": "parasite growth", "conditions": "5 days, intracellular, amastigote", "measurement": "EC50", "value": "> 63.1 µM"}
{"SMILES": "O=C(O)CN1C(=O)/C(=C/c2ccc(-c3ccc(N(c4ccccc4)c4ccccc4)cc3)c3ccccc23)NC1=S", "target or system": "Streptococcus mutans", "assay": "microbial killing, broth dilution", "system": "ATCC25175", "measurement": "MBC", "value": "> 1000 µg/mL"}
{"SMILES": "COc1cccnc1-c1nc2ccccn2c1Nc1ccc(F)cc1", "target or system": "Leishmania infantum", "assay": "parasite growth", "conditions": "5 days, intracellular, amastigote", "measurement": "EC50", "value": "31.6 µM"}
{"SMILES": "COc1ccc(NC(=O)c2c(Nc3ccccc3)sc(C(=O)NN=Cc3ccc(C)cc3)c2NC(C)=O)cc1", "target or system": "HCT-116", "assay": "cell growth or viability, SRB", "conditions": "1 µM, 48 h", "measurement": "viability", "value": "76.4%"}
